# This is a sample that favours compounds with a hit; in the whole collection about 3.1% have one here.
# KCNK9 inh – blocks the human KCNK9 two-pore domain potassium channel; Q9NPC2; HEK293 KCNK9, FluxOR thallium flux fluorescence; stronger effect = lower value; B-score at 10 µM; 310,000 tested, 1.2% active; AID 488922;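 active = ratio B-score over 3 SD below the library mean, with starting fluorescence within 5 SD of its mean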;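 also: negative B-score means less thallium flux so channel inhibition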
# hERG rescue – hERG (human) protection from proarrhythmic block | activation (rescue from dofetilide block), less the hit threshold, % at 10 µM | AID 1511 | 310,000 tested, 0.51% active | CHO-hERG, FluxOR thallium flux, dofetilide IC70 present | Q12809;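 active = activation above the mean of controls blocked by dofetilide plus 5 SD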;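 also: thallium influx through hERG after potassium depolarization seen as dye fluorescence rise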
# KCNK3 block – human KCNK3 channel inhibition, primary screen; 340,000 tested, 0.84% active; O14649; B-score at 10 µM; AID 602410; CHO-KCNK3 thallium flux, FluxOR fluorescence; stronger effect = lower value;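 active = B-score under library mean minus 4 SD, starting fluorescence ratio at most library mean plus 5 SD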;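 also: more negative B-score means stronger inhibition of thallium flux through KCNK3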
# Target sequence (O14649 whole entry, looked up): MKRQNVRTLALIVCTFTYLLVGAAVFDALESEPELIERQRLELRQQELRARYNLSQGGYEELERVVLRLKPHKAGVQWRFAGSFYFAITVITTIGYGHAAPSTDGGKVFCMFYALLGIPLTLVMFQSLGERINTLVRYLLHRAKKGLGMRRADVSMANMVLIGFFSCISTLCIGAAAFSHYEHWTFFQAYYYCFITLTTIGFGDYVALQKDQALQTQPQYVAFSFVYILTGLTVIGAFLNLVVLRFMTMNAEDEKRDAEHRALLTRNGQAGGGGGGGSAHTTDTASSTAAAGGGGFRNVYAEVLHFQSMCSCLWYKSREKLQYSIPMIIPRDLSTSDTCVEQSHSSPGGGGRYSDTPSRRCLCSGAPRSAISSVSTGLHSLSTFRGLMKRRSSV
# KCNQ1 act – potentiators or activators of human KCNQ1 potassium channel; B-score at 10 µM; 310,000 tested, 0.35% active; P51787; CHO-K1 KCNQ1, thallium flux FluxOR fluorescence; stronger effect = higher value;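 active = fluorescence ratio B-score, a plate-corrected score, at least three library SD, with initial intensity B-score within 5 SD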
#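 assay system = CHO-K1 cells stably expressing KCNQ1 | medium = assay buffer, equal DMSO in all wells | timing = 37 °C overnight plating, 90-min dark dye load, 20-min compound pretreatment | measured by = kinetic FluxOR thallium fluorescence, 10-s 1-Hz baseline, 110-s post-stimulus read | measure = fluorescence change relative to baseline, converted to B score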
# KCNQ1 inh – blocks the human KCNQ1 potassium channel | P51787 | CHO-K1 KCNQ1, FluxOR thallium flux fluorescence; stronger effect = higher value | B-score at 10 µM | 310,000 tested, 1.3% active | AID 2642;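 active = compounds whose thallium flux B-score, printed positive for inhibition, exceeds three library SD while starting fluorescence stays within three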;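 also: channel opened by potassium depolarization with thallium stimulus after 20 min compound exposure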
# Numbers stand for hits; 0 = inactive; - = no result given.
SMILES,KCNK9 inh,hERG rescue,KCNK3 block,KCNQ1 act,KCNQ1 inh
COC(=O)c1ccc(C(=O)OC)c(NC(=O)CCc2ccc(C)o2)c1,0,45,0,0,0
CCCn1c(SCC(=O)Nc2ccccc2OC)nnc1-c1ccco1,0,0,0,0,0
CC(CCc1ccc(O)cc1)NC(c1ccccc1)c1ccc(Cl)cc1 (stereo unspecified),0,0,0,0,12
Cc1c(N2C(=O)/C(=C\c3ccccc3O)SC2=S)c(=O)n(-c2ccccc2)n1C,0,17,0,42,0
CC(CC1C(C#N)=C(N)SC(N)=C1C#N)c1ccccc1 (stereo unspecified),0,0,0,0,7
COc1cccc(N(C(=O)Cn2nnc(-c3ccc(C)o3)n2)C(C(=O)NC(C)(C)C)c2cccs2)c1 (stereo unspecified),0,6.4,0,0,0
COc1ccc(OC)c(/C=C2\SC(N3CCCC(C)C3)=NC2=O)c1 (stereo unspecified),0,0,0,0,7
CSc1ccc(S(=O)(=O)NCC(=O)OCC(=O)N(C)C2CCCCC2)cc1[N+](=O)[O-],0,0,0,0,0
NC(=O)C1CCCN(C(=O)c2ccc(-c3cccc(Cl)c3Cl)o2)C1 (stereo unspecified),-,-,0,-,-
CC1Cc2ccccc2N1C(=S)NC(=O)c1cccc(Br)c1 (stereo unspecified),0,80,0,92,0
Nc1nnc(Cc2ccc(Cl)c(Cl)c2)s1,0,0,0,0,0
CC(C(=O)NCc1cccc(Cl)c1)N1C(=O)c2ccccc2C1=O (stereo unspecified),0,0,0,0,0
CCN(CC(=O)Nc1ccc2c(c1)OCCO2)C(=O)c1ccc(CS(C)(=O)=O)cc1,-,-,0,-,-
CCC(C)(C)C1CCC2(CC1)NC(=O)N(CC(=O)NCCc1c[nH]c3ccccc13)C2=O (stereo unspecified),-,-,0,-,-
Cc1[nH]c(=S)sc1Cc1ccc(F)cc1,0,0,0,9,0
Cc1snnc1C(=O)NC(=S)Nc1ccccc1,0,11,0,9,0
CC1CCCCC1n1c(=S)[nH]c2ccccc2c1=O (stereo unspecified),0,0,0,19,0
CC(C)(C)OC(=O)N1CCN(c2ccc(NC(=O)c3ccco3)cc2)CC1,0,0,0,0,0
O=C(COc1ccc(Br)cc1Br)NC(=S)N1CCCc2ccccc21,0,6.8,0,0,0
Nc1c(C(=O)OCC(=O)Nc2cccc([N+](=O)[O-])c2)[nH]c(=O)[nH]c1=O,-,-,0,-,-
CCOCCCn1c(SCC(=O)Nc2cc(C(C)(C)C)nn2-c2ccccc2)nc2ccccc2c1=O,-7.26,0,0,0,0
NC(=O)NC(=O)C(Nc1ccc(N2CCCCC2)cc1)c1ccccc1 (stereo unspecified),0,0,0,0,0
O=c1c2ccccc2c(C=NCc2ccccn2)c(O)n1-c1ccccc1,0,0,0,0,0
Cc1ccc(Cl)cc1N1CCN(Cc2cc(=O)n3ccsc3n2)CC1,0,0,0,0,0
CCOC(=O)c1c(C)oc2cc(Br)c(OC)cc12,0,9.4,0,0,0

# Compound activity as filed in PubChem BioAssay.
